According to paper PMC11329366 (Clinical and Translational Science, 2024):

Legend:
[1] = tested on: plasma aldosterone; assay: Phase I pharmacodynamics: plasma aldosterone concentration; assay type: in vivo, human
Procedure, shortened: (§1)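 Plasma aldosterone and serum cortisol were followed after single fasted doses and after daily fed dosing. PAC AUC0–24 and cortisol AUC0–72 were derived non-compartmentally. Log AUC was modelled by dose group (pooled placebo), with Day ‑1 log AUC0–24 as covariate. Log change from time-matched Day ‑1 values over 0–24 h used a linear mixed model with unstructured covariance.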

[2] = tested on: urinary log10 (10 × Na+/K+) ratio; assay: Phase I pharmacodynamics: urine sodium and urinary log10; assay type: in vivo, human
Procedure, shortened: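 Urine was collected in intervals, and the amounts of sodium and potassium excreted per interval were measured. The urinary log10(10 × Na⁺/K⁺) ratio was calculated per interval after single doses and through 7 days of once-daily 40–360 mg dosing plus washout.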

[3] = Phase I first-in-human study: safety and tolerability; assay type: in vivo
Procedure, shortened: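 Randomized, double-blind, placebo-controlled. SAD cohorts had 6 active/2 placebo, with two sentinels dosed ≥24 h before the rest. MAD cohorts had 9 active/3 placebo, dosed daily Days 1–7. Safety data were reviewed before each next cohort. Monitoring covered TEAEs, treatment-related TEAEs, vital signs, 12-lead ECGs, clinical laboratory tests and physical examinations.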

[4] = tested on: serum 11-DOC; assay: Phase I pharmacodynamics: serum 11-DOC; assay type: in vivo, human; conditions: MAD 40 to 360 mg once daily
[5] = target: T1, human CYP11B2 (hCYP11B2) (Homo sapiens, UniProt P19099); assay: Assay of hCYP11B2 inhibition; assay type: biochemical; conditions: from inhibition constants
T1 sequence (P19099 25-503): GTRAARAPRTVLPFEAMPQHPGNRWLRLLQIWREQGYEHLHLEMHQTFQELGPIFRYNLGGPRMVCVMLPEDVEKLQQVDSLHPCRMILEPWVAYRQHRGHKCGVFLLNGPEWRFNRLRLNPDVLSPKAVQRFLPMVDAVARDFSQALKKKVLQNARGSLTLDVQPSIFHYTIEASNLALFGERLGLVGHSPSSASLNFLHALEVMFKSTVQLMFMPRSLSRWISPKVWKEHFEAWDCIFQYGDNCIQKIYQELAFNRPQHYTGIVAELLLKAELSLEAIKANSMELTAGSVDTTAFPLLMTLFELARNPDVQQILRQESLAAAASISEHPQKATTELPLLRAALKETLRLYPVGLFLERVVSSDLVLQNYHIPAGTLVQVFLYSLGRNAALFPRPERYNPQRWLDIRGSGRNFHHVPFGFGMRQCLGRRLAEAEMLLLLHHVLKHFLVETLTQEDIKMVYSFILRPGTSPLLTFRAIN
Procedure, shortened: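 Enzyme source: mitochondrial fraction of V79 cells stably expressing human CYP11B2 or human CYP11B1. Substrates were 11-DOC (converted to aldosterone, CYP11B2) and 11-deoxycortisol (converted to cortisol, CYP11B1). Inhibition constants came from product-generation rates with the free base. A dual CYP11B1/CYP11B2 reference inhibitor served as positive control.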

[6] = tested on: serum potassium; assay: Phase I: serum potassium; assay type: in vivo, human
Procedure, shortened: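 Serum potassium was tracked during 7 days of once-daily 40, 120 or 360 mg dosing (fed) and the following washout. The stopping criterion was 6.0 mmol/L potassium.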

[7] = tested on: serum cortisol; assay: Phase I pharmacodynamics: serum cortisol, incl. ACTH challenge; assay type: in vivo, human
Procedure, shortened: as §1

[8] = Phase I first-in-human study: plasma and urine pharmacokinetics; assay type: in vivo
Procedure, shortened: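 Healthy participants received an oral capsule. SAD: 5–800 mg fasted. MAD: 40, 120 or 360 mg once daily Days 1–7, fed. Females, or males ≥65 y, got a single 100 mg fasted dose, referenced to part 1. Plasma (all parts) and urine (MAD) were analysed non-compartmentally, BLQ=0, linear trapezoidal AUC. Dose proportionality used a power model (slope 95% CI); sex/age used geometric mean ratios (90% CI); fed-vs-fasted was compared informally.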

[9] = tested on: plasma 11-deoxycortisol; assay: Phase I pharmacodynamics: plasma 11-deoxycortisol; assay type: in vivo, human; conditions: MAD, non-ACTH challenge conditions
[10] = tested on: plasma renin activity; assay: Phase I pharmacodynamics: plasma renin activity; assay type: in vivo, human; conditions: MAD 40 to 360 mg once daily
[11] = MAD Day 6, all multiple-dose levels

For `CC(=O)N[C@H]1CC[C@H](NC(=O)CN2CCN(c3nncc(-c4ccc(C)cc4)n3)CC2)CC1` [lorundrostat, Lorundrostat], the “ACTH-stimulated aldosterone response compared with placebo” value [1, 11] was “completely blunted”, the “maximum decrease of PAC compared with placebo” value ([1]; SAD, at 4 h and 8 h post-dose) was ~ 80% and the “time for plasma aldosterone to return to baseline” value ([1]; multiple once-daily 120-mg doses) was ≤ 16 h. The “reduction of PAC (AUC0–24)” value ([1]; single 400- to 800-mg doses) was “up to 70%”, the “time for PAC to return to values near baseline” value ([1]; single doses 5–50 mg, post-dose) was ≤ 24 h and the “duration of the reduction of PAC” value ([1]; single doses 100–800 mg) was “sustained until 24 h post‐dose”. For the same molecule, the “urine sodium and urinary log10 (10 × Na+/K+) ratio” value ([2]; MAD Day 1, all dose levels) was “initially increased”, the “urine sodium and urinary log10 (10 × Na+/K+) ratio” value ([2]; MAD Day 7, end of the dosing period) was “returned to baseline levels” and the “urinary log10 (10 × Na+/K+) ratio” value ([2]; MAD, Day 7 to Day 9 (after last dose)) was “clear reductions”. For the same molecule, the “urine sodium and urinary log10 (10 × Na+/K+) ratio” value ([2]; SAD, all dose levels) was “increased”, the “incidence of dizziness (of mild intensity)” value ([3]; across all cohorts, nine lorundrostat-treated participants, placebo one (3.4%)) was 10.3% and the “overall incidence of TEAEs” value ([3]; all lorundrostat-treated participants (41/87), placebo 18/29 [62%]) was 47%. The “findings in clinical laboratory, vital signs, ECGs, or physical examination” value ([3]; all parts) was “no clinically significant findings”, the “serious TEAEs” value ([3]; all parts) was “no serious TEAEs” and the tolerability ([3]; all parts, single up to 800 mg, once daily up to 360 mg for 7 days) was “well tolerated”. For the same molecule, the “serum 11-DOC compared with placebo” value [4] was “increased”, the “selectivity for CYP11B2 over CYP11B1” value [5] was 374 fold and the “maximum mean increase of serum potassium” value ([6]; MAD 40 mg, Day 8) was 0.44 mmol/L. For the same molecule, the “maximum mean increase of serum potassium” value ([6]; MAD 120 mg, Day 7) was 0.6 mmol/L, the “subjects reaching the stopping criterion for potassium of 6.0 mmol/L” value ([6]; MAD part 2) was “None” and the ACTH-stimulated cortisol response [7, 11] was “no effect”. For the same molecule, the “change from baseline of serum cortisol concentrations” value ([7]; MAD, non-ACTH challenge conditions) was “no relevant changes from baseline”, the “effect on cortisol (AUC0–72)” value ([7]; single doses 10 to 800 mg) was “without effecting cortisol” and the “estimate of the slope for AUC0–24 versus dose (power model)” value ([8]; MAD Day 7, 95% CI, 1.060–1.234) was 1.147. The “steady state achieved by” value ([8]; MAD once-daily dosing) was ~5 days, the “estimate of the slope (95% CI) for C max versus dose (power model)” value ([8]; SAD 5–800 mg) was 1.104 (1.043–1.164) and the “interindividual variability of exposure parameters (C max and AUC0–∞)” value ([8]; SAD 5–800 mg) was < 20%. For the same molecule, the “effect of fed state on the PK profile” value ([8]; first cohort of part 2 (fed) vs part 1 (fasted), exploratory) was “did not appear to be affected”, the half-life ([8]; human, plasma, oral, 5 mg, t 1/2, SAD 5 mg single dose, fasted, mean (SD)) was 8.3 h and the half-life ([8]; human, plasma, oral, 10 mg, t 1/2, SAD 10 mg single dose, fasted, mean (SD)) was 7.9 h. For the same molecule, the half-life ([8]; human, plasma, oral, 40 mg, t 1/2, MAD 40 mg once daily, fed, Day 1, mean (SD)) was 5.3 h, the half-life ([8]; human, plasma, oral, 50 mg, t 1/2, SAD 50 mg single dose, fasted, mean (SD)) was 9.1 h and the half-life ([8]; human, plasma, oral, 120 mg, t 1/2, MAD 120 mg once daily, fed, Day 1, mean (SD)) was 4.4 h. For the same molecule, the half-life ([8]; human, plasma, oral, 200 mg, t 1/2, SAD 200 mg single dose, fasted, mean (SD)) was 9.9 h, the Tmax ([8]; human, plasma, oral, 360 mg, T max, MAD 360 mg once daily, fed, Day 1, median (minimum, maximum)) was 3 h and the half-life ([8]; human, plasma, oral, 360 mg, t 1/2, MAD 360 mg once daily, fed, Day 1, mean (SD)) was 4.4 h. The half-life ([8]; human, plasma, oral, 360 mg, t 1/2, MAD 360 mg once daily, fed, Day 7, mean (SD)) was 9.2 h, the half-life ([8]; human, plasma, oral, 400 mg, t 1/2, SAD 400 mg single dose, fasted, mean (SD)) was 9.7 h and the half-life ([8]; human, plasma, oral, 800 mg, t 1/2, SAD 800 mg single dose, fasted, mean (SD)) was 10.5 h. For the same molecule, the half-life ([8]; human, plasma, oral, mean t 1/2, MAD Day 7, range over dose groups) was 9.1 to 11.9 h, the half-life ([8]; human, plasma, oral, t 1/2, single- and multiple-dose administration) was 10 to 12 h and the “difference in exposure between females and males” value ([8]; single 100 mg dose, part 3 vs part 1) was “no statistically significant difference”. The “difference in exposure between older adult and younger adult participants” value ([8]; single 100 mg dose, part 4 vs part 1) was “no statistically significant difference”, the “change from baseline of plasma 11-deoxycortisol concentrations” value [9] was “no relevant changes from baseline” and the “plasma renin activity compared with placebo” value [10] was “increased”.
